This note sets out measurements from PMC8639468 (The Journal of Biological Chemistry, 2021).

Where no end group is shown, it is not given here.

One data set concerns HeLa cells. The experiment in a line: Saporin cytosolic delivery, MTT lethality. It is filed as cell-based. The conditions noted are these: SAP 10, 20, 50 μg/ml alone, 60 min. In short, it runs like this: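 HeLa seeded at 1×10^4 cells/well and grown 24 h. Cells exposed to saporin, with or without vehicle peptide, for 1 h at 37 °C. After two PBS washes, cells kept in DMEM for 6 h at 37 °C. Viability read by MTT: formazan in DMSO at 490 nm, lethality calculated against untreated cells and cell-free blank.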
As to “SAP: membrane-impermeable ribosome-inactivation protein, 28.6 kDa cargo”, the “cell survival with saporin alone” value is given as “barely affected”.

Test system in the next data set: not listed separately
The experiment in a line: MTT cytotoxicity assay. Particulars: human, HeLa cells. Type of data set: cell-based. In short, it runs like this: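 HeLa cells (1×10^4/well) grown 24 h, then exposed to serially diluted peptides for 1 h at 37 °C. Peptide removed; MTT added (5 mg/ml stock in PBS) in fresh medium for 4 h at 37 °C. Formazan dissolved in DMSO and read at 490 nm. Lethality = (Acon − A)/(Acon − Abl), using untreated cells and cell-free blank. IC50 from semilog curves, three independent measurements.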
Regarding ILILAAKLAKALKKEAKALK-NH2 [LP4], the IC50 (usually the concentration at which inhibition is half-maximal) at 1 h is greater than 128 µM.
ILILAAKLLKALKKEAKLLK-NH2 [LP3] displayed an IC50 at 1 h of 12.5 µM.
On the same count and under the same terms, next, ILILAAKLLKLLKKELKLLK-NH2 [LP2]: 1.3 µM; ILILILAAKLAKALKKEAKALK-NH2 [LP5]: 13 µM.
As to KLLKLLKKELKLLK-NH2 [LP1], the concentration for half-maximal inhibition (IC50) at 1 h was greater than 128 µM.
